Reference: PMC4339548 (Clinica chimica acta; international journal of clinical …, 2015)
Where two headings read alike, the source gives them in different places.

Key:
[1] = Urinary excretion of oral sugar probes; type: in vivo, human; details: for Percent urinary excretion of oral sugar probe: healthy subjects, oral cocktail, mean ± SD/SE; for Lactulose/Mannitol Ratio / Percent urinary excretion of oral sugar probe corrected for CrCl / Sucralose/Lactulose Ratio: mean ± SE; for % Total (of 24 h urinary excretion) corrected for CrCl / % Total (cum) corrected for CrCl: normalized for CrCl; for % Total (of 24 h urinary excretion) / % Total (cumulative): not normalized; for Percent urinary excretion of oral sugar probe corrected for CrCl: percent excretion divided by creatinine clearance; for % Total (cum) corrected for CrCl / % Total (cumulative): cumulative first 12 h; for Range of tertile means of 24 h percent excretion of oral dose: data divided into 3 tertile groups, lowest to highest excretion
[2] = type: in vivo, human; details: 24 h
Summary of the method: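 Age- and BMI-matched controls and patients fasted overnight and emptied their bladders. At 6 AM they took 2 g mannitol, 7.5 g lactulose and 40 g sucrose in 8 oz water, plus 1 g sucralose in 2 capsules. Fasting continued 2 h, with no "diet" foods or drinks from 48 h before through the test. Urine was pooled over 24 h and sugars were measured as alditol acetates by GC (DB-225MS). Results were expressed as % of oral dose and as the sucralose/lactulose ratio.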

[3] = ref [18], cited from earlier work
[4] = 12-24 hour, listed as lactulose
[5] = 12-24 hour, listed as sucralose

Structure (SMILES)	Percent urinary excretion of oral sugar probe ([1]; 0-5 hour urine collection)	% Total (of 24 h urinary excretion) corrected for CrCl ([1]; 0-5 hour)	% Total (of 24 h urinary excretion) ([1]; 0-5 hour)	Percent urinary excretion of oral sugar probe corrected for CrCl ([1]; 0-5 hour)	Percent urinary excretion of oral sugar probe ([1]; 0-24 hour urine collection)	% Total (of 24 h urinary excretion) corrected for CrCl ([1]; 0-24 hour)	% Total (of 24 h urinary excretion) ([1]; 0-24 hour)	Percent urinary excretion of oral sugar probe corrected for CrCl ([1]; 0-24 hour)	Percent urinary excretion of oral sugar probe ([1]; 5-12 hour urine collection)	% Total (of 24 h urinary excretion) corrected for CrCl ([1]; 5-12 hour)	% Total (of 24 h urinary excretion) ([1]; 5-12 hour)	Percent urinary excretion of oral sugar probe corrected for CrCl ([1]; 5-12 hour)	Percent urinary excretion of oral sugar probe ([1]; 12-24 hour urine collection)	% Total (of 24 h urinary excretion) corrected for CrCl ([1]; 12-24 hour)	% Total (of 24 h urinary excretion) ([1]; 12-24 hour)	Percent urinary excretion of oral sugar probe corrected for CrCl ([1]; 12-24 hour)	% Total (cum) corrected for CrCl [1]	% Total (cumulative) [1]	Range of tertile means of 24 h percent excretion of oral dose [1]	further results
OC[C@H]1O[C@@H](O[C@@H]2[C@@H](CO)O[C@](O)(CO)[C@H]2O)[C@H](O)[C@@H](O)[C@H]1O [Lactulose, 4-o-β-D-galactopyranosyl-D-fructofuranose]	0.95 ± 0.6%	30%	29.3%	0.012 ± 0.001	3.11 ± 0.2%	100%	100%	0.04 ± 0.002	1.1 ± 0.19%	32.4%	26.8%	0.012 ± 0.002	1.4 ± 0.1%	40%	43.9%	0.016 ± 0.001	60%	56.1%	0.5%-1.7%	Lactulose/Mannitol Ratio ([1]; 0-5 hour urine): 0.065 ± 0.05; Lactulose/Mannitol Ratio ([1]; 0-5 hour urine, listed as lactulose): .065; % Total (of 24 h urinary excretion) ([1]; 0-5 hour, listed as lactulose): 29.3%; Lactulose/Mannitol Ratio ([1]; 0-24 hour urine): 0.124 ± 0.010; Lactulose/Mannitol Ratio ([1]; 0-24 hour urine, listed as lactulose): 0.124; Lactulose/Mannitol Ratio ([1]; 5-12 hour urine): 0.25 ± 0.03; Lactulose/Mannitol Ratio ([1]; 5-12 hour urine, listed as lactulose): 0.25; Lactulose/Mannitol Ratio ([1]; 12-24 hour urine): 0.534 ± 0.11; Lactulose/Mannitol Ratio ([1]; 12-24 hour urine, listed as lactulose): 0.534; % Total (of 24 h urinary excretion) corrected for CrCl [1, 4]: 40%; % Total (of 24 h urinary excretion) [1, 4]: 43.9%; Variation of lactulose/mannitol (L/M) ratio over 24 h ([1]; across collection segments, peak in second 12 hours): more than 8 fold
OC[C@@H](O)[C@@H](O)[C@H](O)[C@H](O)CO [Mannitol, D-mannitol]	15.6 ± 0.8%	52.9%	61.5%	0.18 ± 0.01	28.9 ± 1.3%	99%	100%	0.34 ± 0.029	6.03 ± 0.96%	22.6%	20%	0.077 ± 0.01	6.4 ± 1.3%	23.5%	18.5%	0.08 ± 0.016	75.5%	81.5%	–	% Total (of 24 h urinary excretion) corrected for CrCl ([1]; 0-5 hour, listed as mannitol): 52.9%; % Total (of 24 h urinary excretion) ([1]; 0-5 hour, listed as mannitol): 61.5%; % Total (of 24 h urinary excretion) corrected for CrCl ([1]; 12-24 hour, listed as mannitol): 23.5%; % Total (of 24 h urinary excretion) ([1]; 12-24 hour, listed as mannitol): 18.5%
OC[C@H]1O[C@H](O[C@]2(CCl)O[C@H](CCl)[C@@H](O)[C@@H]2O)[C@H](O)[C@@H](O)[C@H]1Cl [Sucralose, 1,6-dichloro-1,6-dideoxy-β-D-fructofuranosyl-4-chloro-4-deoxy-α-D-glucopyranoside]	0.5 ± 0.8%	33.3%	35.9%	0.005 ± 0.001	1.23 ± 0.14%	99.5%	100%	0.015 ± 0.002	0.51 ± 0.13%	38%	29.7%	0.0057 ± 0.001	0.3 ± 0.04%	28.2%	34.4%	0.004 ± 0.0006	71.3%	65.6%	0.4%-2.4%	Sucralose/Lactulose Ratio ([1]; 0-5 hour urine): 0.53 ± 0.10; Sucralose/Lactulose Ratio ([1]; 0-5 hour urine, listed as sucralose): 0.53; % Total (of 24 h urinary excretion) corrected for CrCl ([1]; 0-5 hour, listed as sucralose): 33.3%; % Total (of 24 h urinary excretion) ([1]; 0-5 hour, listed as sucralose): 35.9%; Sucralose/Lactulose Ratio ([1]; 0-24 hour urine): 0.49 ± 0.08; Sucralose/Lactulose Ratio ([1]; 0-24 hour urine, listed as sucralose): 0.49; Sucralose/Lactulose Ratio ([1]; 5-12 hour urine): 0.54 ± 0.13; Sucralose/Lactulose Ratio ([1]; 5-12 hour urine, listed as sucralose): 0.54; Sucralose/Lactulose Ratio ([1]; 12-24 hour urine): 0.36 ± 0.06; Sucralose/Lactulose Ratio ([1]; 12-24 hour urine, listed as sucralose): 0.36; % Total (of 24 h urinary excretion) corrected for CrCl [1, 5]: 28.2%; % Total (of 24 h urinary excretion) [1, 5]: 34.4%; mean urinary excretion sucralose/lactulose ratio ([2]; Parkinson's disease patients (N=9), p ≤ 0.001 vs controls): 0.48 ± 0.1; mean urinary excretion sucralose/lactulose ratio ([2]; healthy controls (N=10)): 0.21± 0.1; 24 h mean urinary excretion sucralose value ([3]; Parkinson's disease patients (N=9), p ≤ 0.015 vs controls): 1.12 ± 0.1; 24 h mean urinary excretion sucralose value ([3]; healthy controls (N=10), BMI/age-matched): 0.58 ± 0.1
OC[C@H]1O[C@@](CO)(O[C@H]2O[C@H](CO)[C@@H](O)[C@H](O)[C@H]2O)[C@@H](O)[C@@H]1O [Sucrose, α-D-glucopyranosyl-β-D-fructofuranoside]	0.5 ± 0.15%	26.9%	29.6%	0.006 ± 0.0007	1.82 ± 0.17%	94.6%	100%	0.0223 ± 0.002	–	26.9%	27.4%	0.006 ± 0.001	0.8 ± 0.7%	40.8%	43%	0.009 ± 0.0009	53.8%	57%	0.3%-0.6%	–
